Screens (PubChem)
Measles CPE: protection of cells from measles virus | hit rate 1.5% among 140,000 | protection (pct of control), % at 4 µM | AID 841 | Measles virus-infected cells, CPE protection, absorbance; in the data active = protection mostly above about 24%, no sharp cut-off; inactive = mostly below about 26%
MDM2 E3 inh: inhibitors of human Mdm2 E3 ubiquitin ligase; Q00987; cell-based MDM2 ubiquitination luciferase reporter, 2 h; 0 = plate control, 100 = twice control, blank-subtracted; signal enhancement, % at 5 µM; hit rate 0.11% among 210,000;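 active = signal enhancement of 30% or more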;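 note: luminescence tracks abundance of the self-degrading MDM2-luciferase fusion protein; higher signal means inhibition of MDM2 E3 ligase activity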
Target sequence (Q00987 whole entry, looked up, the tested form may be a part): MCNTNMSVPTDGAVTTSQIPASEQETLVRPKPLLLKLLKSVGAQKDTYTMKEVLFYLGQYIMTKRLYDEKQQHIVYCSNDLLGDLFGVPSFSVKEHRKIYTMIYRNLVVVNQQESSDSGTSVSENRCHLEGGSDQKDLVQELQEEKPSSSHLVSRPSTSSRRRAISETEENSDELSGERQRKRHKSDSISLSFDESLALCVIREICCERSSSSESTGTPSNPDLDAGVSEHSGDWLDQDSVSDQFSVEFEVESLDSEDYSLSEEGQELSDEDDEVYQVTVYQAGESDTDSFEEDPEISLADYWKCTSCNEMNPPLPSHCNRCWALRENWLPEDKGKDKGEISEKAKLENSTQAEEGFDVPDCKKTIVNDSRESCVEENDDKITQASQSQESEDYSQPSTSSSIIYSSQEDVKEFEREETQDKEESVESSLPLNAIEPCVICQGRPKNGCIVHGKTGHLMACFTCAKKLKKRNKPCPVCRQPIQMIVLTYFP
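Timing – 2 h compound exposure at 37 °C · Assay system – mammalian cells stably expressing self-ubiquitinating, self-degrading MDM2 E3–luciferase fusion · Amount – 2000 cells seeded into each well · Measure – % luminescence enhancement versus blank-corrected plate control mean · Measured by – SteadyLite luminescence, 15 min reagent step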
RAM inhibit: blocks the yeast RAM network; inhibition, % at 50 µM; S. cerevisiae dse1pr::URA3 reporter, 5-FOA growth OD615, 2 d; analog-sensitive cbk1-as2 kinase mutant strain; hit rate 1.8% among 190,000;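 active = inhibition above a set limit, 3 SD over mean compound inhibition, cut at about 8.4% in these data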;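 note: 0% = DMSO-only wells with no growth and 100% = 10 µM 1-NA-PP1 full growth; inhibition rescues growth on 5-FOA so higher OD means more RAM inhibition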
Yeast lifespan up: extends the lifespan of yeast | S. cerevisiae growth with nicotinamide, OD615; deaD strain in restrictive glucose medium | inhibition of the nicotinamide effect, % at 10 µM | hit rate 0.68% among 130,000 | AID 775;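 active = inhibition above a set limit, placed 3 SD over the median of all compounds, cut at about 26% in these data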;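 note: 0% = nicotinamide-treated wells and 100% = cells grown without nicotinamide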
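System: DeaD-strain S. cerevisiae / Buffer or medium: CSMM-D, restrictive glucose (dextrose) synthetic minimal medium / Probe or stimulus: nicotinamide, 1.5 mM, co-present with compound / Compound: one concentration, 10 µM, DMSO 0.25% / Incubation: 48 h compound exposure at 30 °C, humidified / Technique: optical density (absorbance) at 615 nm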
BB579 growth dn: chemicals that inhibit yeast BB579 growth in restrictive medium (lifespan-shortening candidates). S. cerevisiae BB579 growth, OD615, 48 h. inhibition, % at 10 µM. hit rate 0.51% among 140,000;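 active = inhibition above a set limit, 3 SD over the mean compound inhibition, cut at about 44% in these data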
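Detection: OD615 turbidity measurement; Material: Saccharomyces cerevisiae DeaD strain BB579, replicative lifespan model yeast; Timing: 48 h exposure, 30 °C; Doses: single 10 µM dose; Medium: CSMM-D restrictive synthetic medium containing dextrose (glucose); Controls: amphotericin B at 10 µg/mL as positive control.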
Insulin prom inh: TRM-6 insulin promoter activity inhibition. TRM-6 cells (human fetal islet line), insulin promoter-eGFP reporter, imaging; reporter expression induced with tamoxifen. inhibition, % at 2 µM. hit rate 0.9% among 130,000. AID 1273;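 active = inhibition above the mean plus 3 SD, with well images judged a real hit on visual review, cut at about 60% in these data, passing the limit was not always enough; inconclusive = inhibition over the cutoff but images rejected on review; inactive = inhibition not above the cutoff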
* hit, by the source's call; ? = inconclusive; / = no result shown; ! = a repeat was not active. Shown are actives, neighbours in structure and some others; about 4% of the full set was active somewhere.

SMILES	Measles CPE	MDM2 E3 inh	RAM inhibit	Yeast lifespan up	BB579 growth dn	Insulin prom inh
CC(C)CCN(C(=O)COc1ccc(C#N)cc1)c1c(N)n(Cc2ccccc2)c(=O)[nH]c1=O	/	/	6	/	/	/
CC(C)CC(=O)Nc1cc([N+](=O)[O-])ccc1Cl	2	-14	1	-7	-22	/
CCOC(=O)c1c(C)n(C)c2ccc(OC)c(NC(=O)CCN3CCSCC3)c12	37*	-14	-1	-4	-36	-7
Fc1ccc(CSc2nc3ccccc3[nH]2)cc1	4	-11	1	-15	-42	65
C/C(CC(=O)Nc1ccc(F)cc1)=N\NC(=O)COc1ccccc1	6	-18	3	-6	5	43
Cc1cccc(NC(=O)C2CC(=O)N/C(=N/N=C/c3ccco3)S2)c1 (stereo not given)	30*	-8	7	24	-8	/
O=C(Cc1cccs1)NNC(=S)NC(=O)c1ccccc1	7	0	0	7	86*	4
O=C(N/N=C/c1cccc([N+](=O)[O-])c1)C1CC(=O)N(c2ccc(Cl)cc2)C1 (stereo not given)	72*	-3	2	-12	-43	8
CN1C(=O)C2C(c3ccc(N(C)C)cc3)=NN(Cc3ccccc3)C2C1=O (stereo not given)	/	-4	0	/	/	45
O=C(Nc1ccccc1N1CCCC1)c1cc2ccccc2o1	9	-2	1	-20	-46	-42
O=[N+]([O-])c1ccc2cn(-c3ccccc3)nc2c1	4	-3	2	-4	-24	-7
CCOC(=O)c1c(C)oc2c1c1c(c3ccccc32)OCN(Cc2cccnc2)C1	23	-9	2	-23	-16	-16
COc1ccc(C(=O)C[n+]2ccc3c(c2)nc(-c2cc(OC)c(OC)cc2OC)n3C)cc1	15	7	2	-3	-6	23
CC(C)N(C(=O)COC(=O)c1ccccc1C(=O)c1ccc(Cl)c([N+](=O)[O-])c1)C(C)C	/	-9	3	/	/	/
O=C1/C(=C/c2ccncc2)SC(=S)N1Cc1ccccc1	/	-4	/	/	/	/
CCSc1nc2ccccc2[nH]1	17	-11	3	10	-44	100*!
O=C(c1ccc(COc2c(F)c(F)cc(F)c2F)o1)N1CCN(c2ccccc2)CC1	15	-4	11*	/	-18	-42
O=C1C2C(c3ccccc3)C=CC(c3ccccc3)C2C(=O)N1c1ccccn1 (stereo not given)	25	/	0	30*	-57	36
O=C(O)CSc1c(-c2cccs2)[nH]c2ccccc12	40*	-18	1	2	-16	6
CCOC(=O)CCc1c(C)nc(-n2[nH]c(C)c(CCO)c2=O)[nH]c1=O	/	-9	0	/	/	64
O=C1c2ccccc2C(=O)N1Cc1ccco1	14	-23	1	-11	44*	-35
CSc1oc(-c2ccco2)nc1S(=O)(=O)c1ccccc1	2	-2	5	-10	0	/
Cc1ccc(C(=O)C(c2ccccc2)N2Cc3ccccc3C2=N)cc1 (stereo not given)	4	4	-1	-2	-28	55
CCCc1nnc(NC(=O)CCC(=O)N2CCN(CCOc3ccc(C)cc3)CC2)s1	2	-12	1	-11	-7	5
N/C(=N\OC(=O)c1cccs1)C1(c2ccc(Cl)cc2Cl)CC1	/	-5	/	/	/	/
SMILES	Measles CPE	MDM2 E3 inh	RAM inhibit	Yeast lifespan up	BB579 growth dn	Insulin prom inh
COc1ccc(OC2C(=O)N(Cc3ccc(F)cc3)C2c2cc(OC)c(OC)c(OC)c2)cc1 (stereo not given)	14	-6	2	0	-24	/
CC(=O)c1ccc(NC(=O)C2Cc3ccccc3CN2C(=O)c2ccccc2)cc1 (stereo not given)	9	-12	1	2	-19	/
Cc1cc(=O)oc(C)c1C(=O)Nc1cccc(F)c1	/	-6	/	/	/	/
O=S(=O)(c1cccs1)N1CN(Cc2cccs2)c2nc3ccccc3nc21	11	-12	8.6*	2	-29	0
Cc1ccc(OCC(=O)Sc2ccc(C)cc2)cc1	38*	-3	-1	-6	-12	-25
Clc1cccc(CSc2nnc(-c3c[nH]c4ccccc34)o2)c1	5	-6	10*	-21	-25	/
O=C(Nc1ccc(CN2CCCCC2)cc1)Nc1ccc(Br)cc1Cl	/	-22	2	/	/	46
COc1cc(OC)cc(-c2nc3ccccc3c(=O)n2OC(=O)c2ccc(Br)cc2)c1	3	-13	2	71*	-11	17
O=C(CCN1C(=O)/C(=C/c2ccccc2)SC1=S)NNC(=O)c1cccnc1	23	-8	9.6*	-1	-34	/
COc1ccc(NC(=O)C(c2cc3c(cc2[N+](=O)[O-])OCO3)N2CCN(C=O)CC2)cc1 (stereo not given)	23*	6	0	-2	-1	-7
Clc1ccc(-c2nnc3n2-c2ccccc2SC3)cc1	/	-8	/	/	/	/
O=C(N/N=C/c1sc2ccccc2c1O)c1ccccc1	2	-6	2	1	10	-6
Fc1ccc(/C=N/Nc2ncnc3nc[nH]c23)cc1F	6	/	-1	-4	4	60*
O=C(O)c1cc(-c2ccc(/C=C3/SC(=S)N(Cc4ccccc4)C3=O)o2)ccc1Cl	/	-1	9.4*	/	/	/
Cc1ccc(NC(=O)CCSc2nc(C)cc(C)n2)cc1	7	-10	1	-2	-45	-21
CCOC(=O)c1c(NC(=O)c2cccs2)sc(CC)c1-c1cccs1	7	-1	10*	-11	-55	35
COc1ccc(CNc2nc3c(c(=O)n(Cc4ccc(Br)cc4)c(=O)n3C)n2C)cc1	15	-14	8.8*	-15	-55	6
O=C(Nc1ccc2oc(-c3ccncc3)nc2c1)c1c(F)c(F)c(F)c(F)c1F	18	-12	6	1	-83	31
CCOC(=O)c1ccc(NC(=O)c2cc3ccccc3o2)cc1	10	0	-1	-10	-9	63*
CCOc1cc(/C=N/Nc2cccc(C(=O)O)c2)ccc1OC(=O)c1ccccc1	/	-58	4	/	/	47
COC(=O)CN1C(=S)N(Cc2ccccc2)C(=O)C1CC(=O)Nc1ccc(OC)cc1 (stereo not given)	3	-10	0	-2	-35	80*
COc1ccc(C(=O)NC2CCN(C(=S)Nc3ccc(C)c(C)c3)CC2)cc1	9	-27	4	5	-32	20
O=C(O)c1ccccc1C(=O)NCc1cccnc1	32*	-1	1	0	-13	/
